According to ChEMBL document CHEMBL2321713 (Bioorg Med Chem, 2013):

Legend:
[1] = tested on: Liver microsomes; assay: Drug metabolism in rat liver microsomes assessed as C3'-demethylation after 30 mins by LC-UV/MS analysis; assay type: ADME, Microsome; settings: 0.5 h
How it was run: (§1)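 Rat or human liver microsomes (20 mg protein/ml suspension) were added to start reactions after test compound (1 mM stock) in 50 mM Tris-Cl pH 7.4 with MgCl2 was pre-incubated 30 min at 37 °C. Incubation ran 30 min at 37 °C, shaken in air. Reactions were quenched with ice-cold dichloromethane plus internal standards. Metabolites were separated on C18 (acetonitrile/water gradient 40→60%) and identified by positive-mode MS.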

[2] = organism: Homo sapiens; assay: Selectivity ratio of Ki for human MT1 receptor to Ki for human MT2 receptor
How it was run: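 Whole-cell competition binding on CHO cells stably expressing hMT1 or hMT2, 1.5×10^5 cells per tube. Incubated 60 min at 4 °C, then filtered through GF/C and counted. Means of duplicate experiments. Ratio is MT1 Ki/MT2 Ki.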

[3] = Elimination half life in rat liver microsomes by HPLC/MS analysis; assay type: ADME, Microsome; settings: read-out: beta t1/2
How it was run: (§2)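 Rat or human liver microsomal incubations at 37 °C were analysed for percent parent remaining over incubation time. k is the slope of the linear regression of ln(% remaining) versus time, and t1/2 = 0.693/k. In vitro intrinsic clearance was derived from t1/2 and used to predict hepatic clearance.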

[4] = tested on: Liver microsomes; assay: Drug metabolism in human liver microsomes assessed as C3'-demethylation after 30 mins by LC-UV/MS analysis; assay type: ADME, Microsome; settings: 0.5 h; how it was run: as §1
[5] = target: T1, Melatonin receptor type 1A (Homo sapiens, UniProt P48039); assay: Agonist activity at human MT1 receptor expressed in CHO cells coexpressing Galpha protein 16z25 assessed as increase in calcium mobilization measured for 3 mins by FLIPR assay; assay type: functional, cell-based
T1 sequence (P48039 whole entry): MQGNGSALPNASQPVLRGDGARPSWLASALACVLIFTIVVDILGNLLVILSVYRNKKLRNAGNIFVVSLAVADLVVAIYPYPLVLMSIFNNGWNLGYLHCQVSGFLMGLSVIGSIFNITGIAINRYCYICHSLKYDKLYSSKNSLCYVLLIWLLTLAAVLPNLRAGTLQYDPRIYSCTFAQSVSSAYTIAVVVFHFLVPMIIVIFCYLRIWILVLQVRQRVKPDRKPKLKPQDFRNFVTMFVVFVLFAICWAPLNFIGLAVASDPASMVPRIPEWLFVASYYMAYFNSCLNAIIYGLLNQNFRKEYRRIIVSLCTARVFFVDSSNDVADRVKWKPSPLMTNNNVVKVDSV
How it was run: (§3)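 CHO cells stably expressing human MT1 or MT2 with chimeric Gα16z25 were seeded in growth medium the day before. Fluorescence at 488 nm excitation was followed for 3 min after agonist addition.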

[6] = organism: Homo sapiens; assay: Selectivity ratio of EC50 for human MT1 receptor to EC50 for human MT2 receptor
How it was run: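 Ca2+ mobilization (FLIPR) in CHO clonal lines stably co-expressing hMT1 or hMT2 with chimeric Gα16z25. Cells seeded a day before, loaded with 2 µM Fluo-4 in HBSS (pH 7.5) with 2.5 mM probenecid, 1 h, 37 °C. Fluorescence read 3 min after agonist addition, excitation 488 nm. […] Ratio is MT1 EC50/MT2 EC50.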

[7] = target: T2, Melatonin receptor type 1B (Homo sapiens, UniProt P49286); assay: Displacement of [3H]melatonin from human MT2 receptor expressed in CHO cells after 60 mins by microbeta scintillation method; assay type: cell-based
T2 sequence (P49286 whole entry): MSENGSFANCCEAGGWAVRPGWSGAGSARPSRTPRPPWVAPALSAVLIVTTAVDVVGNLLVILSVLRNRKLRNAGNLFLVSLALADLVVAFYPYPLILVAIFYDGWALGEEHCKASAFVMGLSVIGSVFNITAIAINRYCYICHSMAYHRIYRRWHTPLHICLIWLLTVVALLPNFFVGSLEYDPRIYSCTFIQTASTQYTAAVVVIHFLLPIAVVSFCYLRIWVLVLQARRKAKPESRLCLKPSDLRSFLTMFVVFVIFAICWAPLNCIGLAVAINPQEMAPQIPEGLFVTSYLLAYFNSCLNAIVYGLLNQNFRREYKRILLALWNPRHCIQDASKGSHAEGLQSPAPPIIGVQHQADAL

[8] = Elimination half life in human liver microsomes by HPLC/MS analysis; assay type: ADME, Microsome; settings: read-out: beta t1/2; how it was run: as §2
[9] = Intrinsic clearance in human liver microsomes after 30 mins by HPLC/MS analysis; assay type: ADME, Microsome; settings: read-out: CLH; how it was run: as §2
[10] = target: T2, Melatonin receptor type 1B; assay: Agonist activity at human MT2 receptor expressed in CHO cells coexpressing Galpha protein 16z25 assessed as increase in calcium mobilization measured for 3 mins by FLIPR assay; assay type: functional, cell-based; how it was run: as §3
[11] = tested on: Liver microsomes; assay: Drug metabolism in human liver microsomes assessed as aromatic ring hydroxylation after 30 mins by LC-UV/MS analysis; assay type: ADME, Microsome; settings: 0.5 h; how it was run: as §1
[12] = tested on: Liver microsomes; assay: Drug metabolism in rat liver microsomes assessed as C3-demethylation after 30 mins by LC-UV/MS analysis; assay type: ADME, Microsome; settings: 0.5 h; how it was run: as §1
[13] = Intrinsic clearance in rat liver microsomes after 30 mins by HPLC/MS analysis; assay type: ADME, Microsome; settings: read-out: CLH; how it was run: as §2
[14] = tested on: Liver microsomes; assay: Drug metabolism in rat liver microsomes assessed as aromatic ring hydroxylation after 30 mins by LC-UV/MS analysis; assay type: ADME, Microsome; settings: 0.5 h; how it was run: as §1
[15] = target: T1, Melatonin receptor type 1A; assay: Displacement of [3H]melatonin from human MT1 receptor expressed in CHO cells after 60 mins by microbeta scintillation method; assay type: cell-based
[16] = tested on: Liver microsomes; assay: Drug metabolism in human liver microsomes assessed as C3-demethylation after 30 mins by LC-UV/MS analysis; assay type: ADME, Microsome; settings: 0.5 h; how it was run: as §1

Drug metabolism [1]	Ratio Ki [2]	half-life [3] [min]	Drug metabolism [4]	EC50 [5] [nM]	Ratio EC50 [6]	Ki [7] [nM]	half-life [8] [min]	CLint scaled [9] [mL/min/kg]	EC50 [10] [nM]	Drug metabolism [11]	Drug metabolism [12]	CLint scaled [13] [mL/min/kg]	Drug metabolism [14]	Ki [15] [nM]	Drug metabolism [16]	SMILES
Active	40	8.3	Active	16.3	679	0.55	5.1	367	0.024	Active	Active	301	Active	22.2	Active	CCC(=O)NCCCc1cc(OC)ccc1CCc1cccc(OC)c1
–	417	9.5	–	9.03	181	0.291	5.5	340	0.05	–	–	262	–	121	–	CCC(=O)NCCCc1cc(OC)ccc1OCc1cccc(OC)c1
Active	12	8.6	Active	41.6	171	3.39	6	312	0.24	Active	Active	290	Active	39.5	Active	CCC(=O)NCCCc1cc(OC)ccc1Cc1cccc(OC)c1
–	–	75.3	–	–	–	–	73.2	25.5	–	–	–	33.1	–	–	–	COc1ccc2[nH]cc(CCNC(C)=O)c2c1 [MELATONIN]
Active	527	21.7	Active	8.38	77	0.073	18.3	102	0.11	Active	Active	115	Active	38.2	Active	CCC(=O)NCCCc1cc(OC)ccc1C#Cc1cccc(OC)c1
Active	96	7.5	Active	2.94	14	0.339	5.3	353	0.2	Active	Active	333	Active	32.7	Active	CCC(=O)NCCCc1cc(OC)ccc1-c1cccc(OC)c1
